Out of some 300,000 compounds screened, about 1,000 (0.33%) were called active. The sample as a whole holds a higher share of actives than the screen did. Values without a mark were called inactive.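 Rule for the calls: active = inhibition above the mean of all tested compounds plus 3 SD, set per screening campaign (cut at about 45% in these data); inactive = the rest.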
Tested on: HCV core protein (residues 1-106) dimerization
Assay: inhibitors of HCV core protein dimerization, primary screen, biochemical, TR-FRET, high-throughput (AID 1899)
Settings: TR-FRET GST/Flag-core106 dimerization, 1536-well; at 5 µM; stronger effect = higher value
Summary of the method: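 Assay system – GST-tagged and Flag-tagged HCV core protein residues 1-106 · Quantity – core106 proteins, GST 13.5 nM and Flag 17 nM · Benchmarks – unlabelled core106 and no-GST-core106 wells · Read-out basis – percent inhibition of core106 dimerization signal · Detection – time-resolved FRET, ex 340 nm, em 617 and 671 nm · Schedule – 4 h at 22.5 °C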

Row | Compound | inhibition
1 | CC(=O)c1c(Nc2ccccc2)sc(C(=O)c2ccccc2)c1C | -11.1%
2 | O=C(CSc1nnc(-c2ccc([N+](=O)[O-])cc2)o1)Nc1ccccn1 | -13.9%
3 | O=C(Cc1ccc(S(=O)(=O)N2CCCC2)s1)NC1CCCCCC1 | 48% (active)
4 | COc1ccc(/C=N/NC(=O)c2cc(-c3cccc(C)c3)nc3ccccc23)cc1O | 4.37%
5 | C=CCOc1ccc(Cl)cc1CNCCCN1CCOCC1 | 12.2%
6 | COc1ccc(N2CCN(C(=O)CSc3nc4cc(OC)c(OC)cc4cc3C#N)CC2)cc1 | 53.1% (active)
7 | Cn1cncc1COC(=O)c1ccc(Cl)cc1 | 1.11%
8 | CC(C)(C)n1nnnc1C(c1ccccc1F)N1CCN(C(=O)c2ccco2)CC1 (stereo not given) | -2.83%
9 | O=C(NCc1ccccn1)c1ccc2nc(-c3ccco3)c(-c3ccco3)nc2c1 | 77.7% (active)
10 | O=C(Cc1coc2ccc3ccccc3c12)NCc1cccs1 | 10.5%
11 | Cc1ccc(C)c2[nH]c(=O)c(CN(Cc3cccnc3)C(=S)NCc3ccco3)cc12 | 7.88%
12 | NC(=O)CCN1CCN(S(=O)(=O)/C=C/c2ccccc2)CC1 | 0.92%
13 | COC(=O)CCCC1=CC2=CC(=O)C(C)(OC(=O)c3cccs3)C(=O)C2=CN1c1cccc(C#N)c1 (stereo not given) | 47.4% (active)
14 | CCc1ccc(NC(=O)Cn2ncn3c(cc4ccccc43)c2=O)cc1 | 13%
15 | Cc1ccc(C(=O)c2coc3ccc(O)c(CN(C)C)c23)cc1 | -5.01%
16 | O=C(CCCN1C(=O)/C(=C\c2ccccc2)SC1=S)Nc1ccccc1O | 1.56%
17 | CC1(OC(=O)C2CCCC2)C(=O)C=C2C=C(c3ccc(C#N)cc3)OC=C2C1=O (stereo not given) | 53.6% (active)
18 | CCN1C(=NCCc2cccnc2)N[C@@H](c2ccccc2)[C@H](C(=O)OC)[C@H]1C | 8.18%
19 | Cc1ccc(NS(=O)(=O)c2c(C)[nH]c(=O)[nH]c2=O)cc1C | -1.79%
20 | CS(=O)(=O)C1=NN2C(=N)/C(=C\c3ccc(OCCOc4ccccc4)cc3)C(=O)N=C2S1 | 18.8%
21 | Cc1ccccc1NC(=O)CN1C(=O)N/C(=C\c2cccn2-c2cccc(C(=O)O)c2)C1=O | -4.12%
22 | COc1ccc(/C=N/NS(=O)(=O)c2ccc(NC(C)=O)cc2)cc1 | -3.63%
23 | COc1ccc(/C=C/C2=CC(C)(C)NC(=S)N2)c(OC)c1 | 3.61%
24 | CCC(c1nnnn1Cc1ccco1)N(Cc1cc2cc(OC)ccc2[nH]c1=O)C1CCCCC1 (stereo not given) | 53.5% (active)
25 | CCOC(=O)C1(CC2CCCCO2)CCN(Cc2nc(-c3cccs3)oc2C)CC1 (stereo not given) | -1.21%
26 | C=CCC(Nc1ccccc1)c1cccc(OC)c1OC (stereo not given) | 2.92%
27 | Cc1nc2c(c(C)nn2-c2ccccc2)c(C)c1C | -4.33%
28 | O=c1cc(O)nc(SCc2ccccc2Cl)[nH]1 | -5.09%

Row | Compound | inhibition
29 | Cc1ccc(C)c(NS(=O)(=O)c2c(C)[nH]c(C)c2C(=O)N2CCCCC2)c1 | -13.2%
30 | O=C1Nc2cc(C(=O)N3CCN(c4ccc(F)cc4)CC3)ccc2NC1CSCc1cccc(F)c1 (stereo not given) | 17.5%
31 | Cc1ccc(C(=O)N/C(=C\c2cn(S(=O)(=O)N(C)C)c3ccccc23)C(=O)N2CCCC2)cc1 | 15.1%
32 | O=C(c1ccccc1)N1CCN(C(=O)c2cc3nc(-c4ccccc4)cc(C(F)(F)F)n3n2)CC1 | -5.71%
33 | COc1cccc(OCc2cc(/C=N/NC(=O)c3nc(Cl)c(Cl)c(N)c3Cl)ccc2OC)c1 | 58.9% (active)
34 | Cc1c(-c2cccc(Cl)c2)nc2ccccc2c1C(=O)OCC(=O)N(C)C1CCS(=O)(=O)C1 (stereo not given) | 1.86%
35 | COc1cc(NC(=O)C2=CC(c3ccc(C)cc3)=NS(=O)(=O)N2C)cc(OC)c1OC | 1.17%
36 | Cc1cc2c(cc1C)N(C(=O)CN1C(=O)c3ccccc3C1=O)C(C)(C)c1ssc(=S)c1-2 | 20.8%
37 | O=C(O)Cc1sc(-c2ccccc2)nc1-c1cccs1 | 5.73%
38 | Cc1ccc(C)c(OCCC(=O)Nc2cccc(S(=O)(=O)N3CCCC3)c2)c1 | -2.89%
39 | N#CC1=C(N)Oc2c(sc3ccccc23)C1c1ccco1 (stereo not given) | 54.5% (active)
40 | c1ccc(CSc2nnc(-c3ccco3)c(-c3ccco3)n2)cc1 | 63.8% (active)
41 | COc1cccc2c(C)c(C(=O)O)[nH]c12 | 52.9% (active)
42 | Cc1cccc(C2=N/C(=C/c3cccs3)C(=O)O2)c1 | 2.89%
43 | CN(CCC(=O)Nc1cc(S(=O)(=O)N(C)C)ccc1Cl)CC(=O)Nc1ccc(F)cc1 | -16.6%
44 | COc1cc(-c2cc(C(=O)OCC(=O)Nc3ccc4c(c3)OCO4)c3ccccc3n2)cc(OC)c1OC | 46.1% (active)
45 | CCN(CC(=O)NC1CCS(=O)(=O)C1)c1nc(-c2cccnc2)nc2ccccc12 (stereo not given) | -0.09%
46 | Cc1ccc(S(=O)(=O)NCCC(=O)OCC(=O)N(C)c2ccccc2)cc1 | -0.65%
47 | Cc1ccc(C(=O)N/C(=C/c2ccc(-c3cccc([N+](=O)[O-])c3)o2)C(=O)NCCCN(C)C)cc1 | -11.9%
48 | CCOc1ccccc1NC(=O)Cn1nnc(C(=O)NCc2cccs2)c1N | -5.57%
49 | CCOc1ccc(/C=C(/NC(=O)c2ccccc2)C(=O)NCCC(=O)O)cc1 | 2.36%
50 | O=C(NC1CCCCC1)C1CCCN(S(=O)(=O)c2ccc(Br)s2)C1 (stereo not given) | 3.6%
51 | CC1(OC(=O)CCc2ccccc2)C(=O)C=C2C=C(c3ccc(C#N)cc3)N(CCc3ccccn3)C=C2C1=O (stereo not given) | 13.8%
52 | Cc1ccc(C(=O)Nc2cccc3ncccc23)cc1[N+](=O)[O-] | 4.3%
53 | CCOC(=O)c1cc(C#N)c(N2CCCCC2)nc1-c1ccccc1 | 13.8%
54 | Cc1noc(/C=C/c2ccco2)c1S(=O)(=O)N1CCC(C(=O)Nc2ccc(Cl)cn2)CC1 | 9.46%
55 | CCNC(=O)c1sccc1-n1cccc1 | 0.55%

Reference: PubChem BioAssay AID1899 (The Scripps Research Institute Molecular Screening Center, 2009)
